Measurements from ChEMBL document CHEMBL4706681, “New 2-Pyrazoline and Hydrazone Derivatives as Potent and Selective Monoamine Oxidase A Inhibitors” (J Med Chem, 2021).
pKi: −log10 of the molar value. Active and inactive are the calls of the source. The calls are words filed in the database; no cut-off is given here.

Tested on: not listed separately
Experiment: Cytotoxicity against human HepG2 cells assessed as cell viability at 15 uM incubated for 2 hrs by MTT assay relative to control
Format: cell-based
Settings: read-out: Activity
Procedure, shortened: (§1)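 HepG2 human hepatoma cells; viability read by MTT assay, with 0.1% DMSO as vehicle control. Viability given as % of control, mean ± SEM (n = 3); p < 0.05 taken as significant.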

| SMILES | viability at 2 h, 15 µM [%] |
| --- | --- |
| COc1ccc(C(/C=C/c2cccc(OC)c2OC)=N/NC(=O)Cn2c(=O)oc3ccc(Cl)cc32)cc1 | 99.1 |
| C#CCN(C)[C@H](C)Cc1ccccc1 [SELEGILINE] | 87.2 |

Tested on: Mus musculus
Experiment: Antidepressant-like activity in CD1 mouse assessed as maximum efficacy at 20 mg/kg, po administered as subchronic dose gavage for 7 days and measured 1 h post last dose by Porsolt-forced swim test
Format: functional, organism-based
Settings: time 7.0 day
Procedure, shortened: (§2)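 Male albino CD-1 mice (20–25 g), 12 h light/dark, food and water ad libitum. Dosed by oral gavage once daily for 7 days in 200 μL 0.5% CMC; vehicle-only controls. […] Forced swim test run 1 h after the last dose. Immobility scored every 60 s over 6 min; n = 8–12.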

| SMILES | Activity |
| --- | --- |
| COc1ccc(C(/C=C/c2cccc(OC)c2OC)=N/NC(=O)Cn2c(=O)oc3ccc(Cl)cc32)cc1 | inactive |

Tested on: not listed separately
Experiment: Cytotoxicity against human HepG2 cells assessed as cell viability at 7.5 uM incubated for 2 hrs by MTT assay relative to control
Format: cell-based
Settings: read-out: Activity
Procedure, shortened: as §1

| SMILES | viability at 2 h, 7.5 µM [%] |
| --- | --- |
| COc1ccc(C(/C=C/c2cccc(OC)c2OC)=N/NC(=O)Cn2c(=O)oc3ccc(Cl)cc32)cc1 | 118 |
| C#CCN(C)[C@H](C)Cc1ccccc1 [SELEGILINE] | 90 |

Molecular target: T1, Amine oxidase [flavin-containing] B (Homo sapiens, UniProt P27338)
T1 sequence (P27338 whole entry): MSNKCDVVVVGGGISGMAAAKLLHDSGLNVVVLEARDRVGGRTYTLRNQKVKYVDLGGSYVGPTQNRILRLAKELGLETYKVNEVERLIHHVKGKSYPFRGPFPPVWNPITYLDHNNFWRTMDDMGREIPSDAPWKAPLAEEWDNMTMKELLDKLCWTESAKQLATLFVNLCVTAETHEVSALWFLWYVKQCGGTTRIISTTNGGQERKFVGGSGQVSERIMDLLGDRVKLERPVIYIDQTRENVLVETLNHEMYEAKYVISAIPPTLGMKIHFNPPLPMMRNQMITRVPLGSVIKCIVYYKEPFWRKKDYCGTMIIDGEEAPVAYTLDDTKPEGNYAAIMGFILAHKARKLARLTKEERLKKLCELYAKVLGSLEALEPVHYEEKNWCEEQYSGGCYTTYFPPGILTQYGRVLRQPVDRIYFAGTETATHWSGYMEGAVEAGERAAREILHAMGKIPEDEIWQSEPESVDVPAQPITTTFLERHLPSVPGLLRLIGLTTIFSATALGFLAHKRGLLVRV
Experiment: Inhibition of recombinant human MAO-B expressed in baculovirus infected BTI insect cells using p-tyramine as substrate incubated for 30 mins by Amplex red reagent based fluorescence analysis
Format: cell-based
Settings: not given

| SMILES | pKi |
| --- | --- |
| COc1ccc(C(/C=C/c2cccc(OC)c2OC)=N/NC(=O)Cn2c(=O)oc3ccc(Cl)cc32)cc1 | 2.73 |

Molecular target: T1, Amine oxidase [flavin-containing] B
Experiment: Reversible inhibition of human MAO-B assessed as residual enzyme activity at 4 fold IC50 incubated for 15 mins and measured 24 hrs post dialysis relative to control
Settings: 24.25 h, time 1455 min
Procedure, shortened: (§3)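 Dialysed (MWCO 12 000) at 4 °C for 24 h against 100 mM potassium phosphate pH 7.4, 5% sucrose, buffer changed twice. Dialysed and undialysed mixtures assayed together; residual activity from triplicates.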

| SMILES | Activity [%] |
| --- | --- |
| COc1ccc(C(/C=C/c2cccc(OC)c2OC)=N/NC(=O)Cn2c(=O)oc3ccc(Cl)cc32)cc1 | 95.21 |

Molecular target: T1, Amine oxidase [flavin-containing] B
Experiment: Reversible inhibition of human MAO-B assessed as residual enzyme activity at 4 fold IC50 incubated for 15 mins and measured before dialysis relative to control
Settings: not given
Procedure, shortened: as §3

| SMILES | Activity [%] |
| --- | --- |
| COc1ccc(C(/C=C/c2cccc(OC)c2OC)=N/NC(=O)Cn2c(=O)oc3ccc(Cl)cc32)cc1 | 82.37 |

Tested on: Mus musculus
Experiment: Antidepressant-like activity in CD1 mouse assessed as reduction in immobility time at 30 mg/kg, po administered via gavage for 7 days and measured 1 h post last dose by Porsolt-forced swim test
Format: functional, organism-based
Settings: time 7.0 day
Procedure, shortened: as §2

| SMILES | Activity |
| --- | --- |
| COc1ccc(C(/C=C/c2cccc(OC)c2OC)=N/NC(=O)Cn2c(=O)oc3ccc(Cl)cc32)cc1 | Active |

Tested on: not listed separately
Experiment: Cytotoxicity against human HepG2 cells assessed as cell viability at 30 uM incubated for 2 hrs by MTT assay relative to control
Format: cell-based
Settings: read-out: Activity
Procedure, shortened: as §1

| SMILES | viability at 2 h, 30 µM [%] |
| --- | --- |
| COc1ccc(C(/C=C/c2cccc(OC)c2OC)=N/NC(=O)Cn2c(=O)oc3ccc(Cl)cc32)cc1 | 88.5 |
| C#CCN(C)[C@H](C)Cc1ccccc1 [SELEGILINE] | 84 |

Molecular target: T2, Amine oxidase [flavin-containing] A (Homo sapiens, UniProt P21397)
T2 sequence (P21397 whole entry): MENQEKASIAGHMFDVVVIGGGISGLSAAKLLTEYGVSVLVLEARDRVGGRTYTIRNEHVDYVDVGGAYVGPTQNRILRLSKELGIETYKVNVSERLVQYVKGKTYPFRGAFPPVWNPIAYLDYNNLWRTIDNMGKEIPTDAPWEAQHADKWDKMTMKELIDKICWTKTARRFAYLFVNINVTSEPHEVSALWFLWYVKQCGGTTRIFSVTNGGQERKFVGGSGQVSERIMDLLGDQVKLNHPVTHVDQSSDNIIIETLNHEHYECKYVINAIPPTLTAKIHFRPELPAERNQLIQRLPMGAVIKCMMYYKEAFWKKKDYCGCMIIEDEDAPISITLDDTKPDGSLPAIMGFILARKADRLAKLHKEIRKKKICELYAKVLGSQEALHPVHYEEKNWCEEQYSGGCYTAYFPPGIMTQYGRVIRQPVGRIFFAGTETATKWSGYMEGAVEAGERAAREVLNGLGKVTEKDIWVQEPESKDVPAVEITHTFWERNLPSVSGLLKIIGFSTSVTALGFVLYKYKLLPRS
Experiment: Reversible inhibition of human MAO-A assessed as residual enzyme activity at 4 fold IC50 incubated for 15 mins and measured before dialysis by dialysis method relative to control
Settings: not given
Procedure, shortened: as §3

| SMILES | Activity [%] |
| --- | --- |
| COc1ccc(C(/C=C/c2cccc(OC)c2OC)=N/NC(=O)Cn2c(=O)oc3ccc(Cl)cc32)cc1 | 20.16 |

Molecular target: T2, Amine oxidase [flavin-containing] A
Experiment: Reversible inhibition of human MAO-A assessed as residual enzyme activity at 4 fold IC50 incubated for 15 mins and measured 24 hrs post dialysis by dialysis method relative to control
Settings: 24.25 h, time 1455 min
Procedure, shortened: as §3

| SMILES | Activity [%] |
| --- | --- |
| COc1ccc(C(/C=C/c2cccc(OC)c2OC)=N/NC(=O)Cn2c(=O)oc3ccc(Cl)cc32)cc1 | 93.57 |

Molecular target: T2, Amine oxidase [flavin-containing] A
Experiment: Inhibition of recombinant human MAO-A expressed in baculovirus infected BTI insect cells using p-tyramine as substrate incubated for 30 mins by Amplex red reagent based fluorescence analysis
Settings: not given

| SMILES | pKi |
| --- | --- |
| COc1ccc(C(/C=C/c2cccc(OC)c2OC)=N/NC(=O)Cn2c(=O)oc3ccc(Cl)cc32)cc1 | 8.00 |

Molecular target: T2, Amine oxidase [flavin-containing] A
Experiment: Irreversible inhibition of human MAO-A assessed as residual enzyme activity at 4 fold IC50 incubated for 15 mins and measured before dialysis relative to control
Settings: not given
Procedure, shortened: (§4)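 Recombinant hMAO-A (1 U/mL) was preincubated with inhibitor for 15 min at 37 °C in 0.05 M potassium phosphate, pH 7.4, with 5% sucrose and 1% DMSO. It was then dialyzed at 4 °C against 100 mM potassium phosphate, pH 7.4, 5% sucrose (12 000 MWCO), with buffer replaced twice over 24 h. Dialyzed and undialyzed mixtures were assayed together for MAO-A activity, in triplicate; residual activity is given as mean ± SEM.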

| SMILES | Activity [%] |
| --- | --- |
| C#CCN(C)[C@H](C)Cc1ccccc1 [SELEGILINE] | 89.96 |

Molecular target: T2, Amine oxidase [flavin-containing] A
Experiment: Irreversible inhibition of human MAO-A assessed as residual enzyme activity at 4 fold IC50 incubated for 15 mins and measured 24 hrs post dialysis relative to control
Settings: 24.25 h, time 1455 min
Procedure, shortened: as §4

| SMILES | Activity [%] |
| --- | --- |
| C#CCN(C)[C@H](C)Cc1ccccc1 [SELEGILINE] | 90.01 |

Tested on: not listed separately
Experiment: Effect on locomotor activity in CD1 mouse assessed as total distance traveled at 30 mg/kg, po administered via gavage for 7 days by open field test
Format: ADME, organism-based
Settings: in vivo, 168 h, time 7 day
Procedure, shortened: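 Each mouse placed in the centre of a 50 × 50 × 30 cm black box and video-tracked; total distance travelled over 5 min; n = 8–10.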

| SMILES | Activity |
| --- | --- |
| COc1ccc(C(/C=C/c2cccc(OC)c2OC)=N/NC(=O)Cn2c(=O)oc3ccc(Cl)cc32)cc1 | Non-Toxic |

Tested on: Mus musculus
Experiment: Antidepressant-like activity in CD1 mouse assessed as reduction in immobility time at 30 mg/kg, po administered via gavage as single dose measured after 1 hr by Porsolt-forced swim test
Format: functional, organism-based
Settings: not given

| SMILES | Activity |
| --- | --- |
| COc1ccc(C(/C=C/c2cccc(OC)c2OC)=N/NC(=O)Cn2c(=O)oc3ccc(Cl)cc32)cc1 | Active |
